Shown are actives, neighbours in structure and some others; about 3.1% of the full set was active somewhere.
CHO parental Ca = counter-screen: ATP calcium response change in parental CHO cells. inhibition, % at 5.6 µM. AID 463079. parental CHO-K1, ATP-induced calcium, Fluo-8 fluorescence. 330,000 tested, 0.63% active;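 active = inhibition above that plate's mean sample inhibition plus 3 SD, cut at about 26% in these data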
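Assay system: untransfected parental CHO cell line. Also added: ATP agonist challenge. Dosing: one dose, 5.6 µM nominal. Measured by: Fluo-8 fluorescence. Read-out: % inhibition. Benchmarks: ATP wells versus no-ATP DMSO wells. Repeats: no replicates.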
GPR7 antagonist = human neuropeptides B/W receptor 1 antagonism; inhibition, % at 4.4 µM; AID 1861; GPR7-expressing cells, fluorescence antagonist assay; 290,000 tested, 1.1% active; P48145; in the data active = inhibition above about 16%, passing the limit was not always enough;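 also: cells stimulated with the agonist NPW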
OX1R antag-1 = antagonists of human orexin 1 receptor (OX1R) | O43613 | OX1R-expressing cells, FRET antagonist read-out | inhibition, % at 6.6 µM | 330,000 tested, 1.8% active; in the data active = inhibition mostly above about 38%, no sharp cut-off; inactive = mostly below about 40%
Target sequence (O43613 whole entry, looked up): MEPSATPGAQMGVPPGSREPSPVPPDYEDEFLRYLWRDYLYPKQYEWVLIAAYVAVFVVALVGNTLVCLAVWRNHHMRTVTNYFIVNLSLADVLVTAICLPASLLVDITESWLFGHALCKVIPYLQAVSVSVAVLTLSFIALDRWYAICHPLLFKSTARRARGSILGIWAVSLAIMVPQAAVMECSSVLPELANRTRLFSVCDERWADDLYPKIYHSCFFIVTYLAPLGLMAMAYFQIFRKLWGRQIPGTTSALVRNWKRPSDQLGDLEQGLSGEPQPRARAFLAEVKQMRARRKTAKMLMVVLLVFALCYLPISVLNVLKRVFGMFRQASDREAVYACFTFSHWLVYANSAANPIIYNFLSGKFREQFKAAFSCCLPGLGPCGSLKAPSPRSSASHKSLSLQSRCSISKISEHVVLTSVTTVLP
GalR3 antagonist = antagonists of human GalR3; HEK293 GalR3-CNG cAMP membrane potential fluorescence; galR3 body fused to GalR1 C-terminus; inhibition, % at 3 µM; 360,000 tested, 0.44% active; AID 651719;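 active = inhibition above the screen-wide average plus 3 SD, cut at about 13% in these data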;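 also: forskolin and galanin both at EC90 stimulate the cells; cAMP rise reported by CNG channel membrane potential dye signal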
Target sequence (O60755 1-299 limits assumed): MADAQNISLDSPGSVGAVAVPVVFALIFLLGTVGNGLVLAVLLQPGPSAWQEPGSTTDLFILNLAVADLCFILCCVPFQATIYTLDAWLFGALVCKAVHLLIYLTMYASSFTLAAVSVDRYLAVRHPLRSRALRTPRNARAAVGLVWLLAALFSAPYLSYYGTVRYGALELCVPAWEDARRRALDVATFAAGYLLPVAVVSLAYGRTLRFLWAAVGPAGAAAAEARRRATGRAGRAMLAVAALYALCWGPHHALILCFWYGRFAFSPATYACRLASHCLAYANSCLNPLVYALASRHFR
OX1R antag-2 = antagonists of human orexin 1 receptor. O43613. CHO/OX1R cells, Fluo-8 calcium fluorescence, orexin A. inhibition, % at 5 µM. 330,000 tested, 0.43% active. AID 434989;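 active = inhibition above its plate's threshold, mean inhibition of all tested compounds on the plate plus 3 SD, cut at about 37% in these data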
GPR7 antag cf = human GPR7 antagonism, confirmation assay; inhibition, % at 4.4 µM; 2,400 tested, 52% active; GPR7-expressing cells, calcium fluorescence antagonist mode; shares compounds with GPR7 antagonist; in the data active = inhibition above about 24%;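 also: stimulated with the GPR7 agonist NPW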
MCHR1 antagonist = counter-screen for GPR7 antagonists: antagonists of human MCHR1. shares compounds with GPR7 antagonist. MCHR1-expressing cells, fluorescence antagonist assay. inhibition, % at 4.4 µM. 2,400 tested, 62% active; in the data active = inhibition above about 22%
Large screens that a line does not name were inactive (follow-up assays come after a bar, where shown).

CCOc1ccc(-n2c(-c3ccc(Br)cc3)c[n+]3c2CCCCC3)cc1	GPR7 antagonist 28.8, GalR3 antagonist 18.5 | GPR7 antag cf 39.2 | MCHR1 antagonist 35.7
O=C(CSc1nnc(COc2ccccc2)n1Cc1ccco1)Nc1ccc2c(c1)OCCO2	GPR7 antagonist 29.3 | GPR7 antag cf 31.4 | MCHR1 antagonist 33.5
CCOc1ccc(Br)cc1S(=O)(=O)N1CCCN(C)CC1	none
COc1cc(C(=O)NCc2nnc(SCC(=O)N3CCc4ccccc43)o2)cc(OC)c1OC	GPR7 antagonist 30 | GPR7 antag cf inactive | MCHR1 antagonist inactive
O=C(Nc1nc2c(F)cccc2s1)C1CC1	GPR7 antagonist 29 (no result: GalR3 antagonist) | GPR7 antag cf inactive | MCHR1 antagonist inactive
CC(=O)Oc1c(C)cc(Cl)cc1C(=O)Nc1ccc([N+](=O)[O-])cc1Cl	GPR7 antagonist 24.8, OX1R antag-1 71.2 | GPR7 antag cf 58.6 | MCHR1 antagonist 62.2
Cc1cc(C(F)(F)F)n2[nH]c(=O)c(N=Nc3ccccc3)c2n1	none
O=S(=O)(c1ccccc1)N1CCC(O)(CSc2ccccc2)CC1	none
c1ccc(Nc2ccccc2Nc2ccccn2)nc1	CHO parental Ca 49.0, GPR7 antagonist 53.1, OX1R antag-1 56.1, OX1R antag-2 49.7 | GPR7 antag cf inactive | MCHR1 antagonist inactive
Cc1c(C(=O)OCc2ccccc2)nnn1-c1nonc1N	GPR7 antagonist 21.2 | GPR7 antag cf inactive | MCHR1 antagonist inactive
CCCc1c(O)c2ccccc2[nH]c1=O	none
COc1ccc(CN(C)C(=O)c2ccc(NS(=O)(=O)c3ccc(F)cc3)cc2)c(OC)c1	GPR7 antagonist 22.3 | GPR7 antag cf inactive | MCHR1 antagonist inactive
Cc1ccc(-n2cccn2)c(CN2CCCC(C(=O)c3sccc3C)C2)c1 (configuration not stated)	GPR7 antagonist 33 | GPR7 antag cf 39 | MCHR1 antagonist 41
O=S(=O)(c1ccc(OCC(O)CN2CCN(c3ccccc3O)CC2)cc1)N1CCOCC1 (configuration not stated)	none
CCN(CC(=O)Nc1ccc(NC(C)=O)cc1)C(=O)c1cc([N+](=O)[O-])ccc1Sc1ccc(Cl)cc1	none (no result: CHO parental Ca, GPR7 antagonist, OX1R antag-1, OX1R antag-2)
CC1CCN(CCOCCOc2ccc(Br)cc2Cl)CC1	GPR7 antagonist 29 | GPR7 antag cf 32 | MCHR1 antagonist 37
NC(=O)CN1CCOCCOCCN(CC(N)=O)CCOCCOCC1	GPR7 antagonist 61.3 | GPR7 antag cf inactive | MCHR1 antagonist inactive
CCC(CC)c1nc(C#N)c(NCc2ccccc2)o1	GPR7 antagonist 31 | GPR7 antag cf inactive | MCHR1 antagonist 28
CN(C(=O)COC(=O)c1cccs1)c1ccccc1	none (no result: CHO parental Ca, GPR7 antagonist, OX1R antag-1, OX1R antag-2)
CCn1nc(C(=O)Nc2ccccc2C)c(Cl)c1Cl	none
COc1ccc(NC(=O)c2ccc3c(c2)S(=O)(=O)N=C2CCCCCN23)cc1S(N)(=O)=O	none (no result: CHO parental Ca, GPR7 antagonist, OX1R antag-1, OX1R antag-2)
COc1ccccc1NS(=O)(=O)c1c(C(=O)N2CCCC2)c(C)n(C)c1C	none
CCCCN(C)C1=CC2=CC(=C(C#N)C#N)CCC2CC1 (configuration not stated)	CHO parental Ca 101, GPR7 antagonist 75, OX1R antag-2 106 | GPR7 antag cf 103 | MCHR1 antagonist 110
CCCCN(C)c1c(C)nc2ccc(C(=O)N3CCN(C(C)=O)CC3)cn12	none (no result: CHO parental Ca, GPR7 antagonist, OX1R antag-1, OX1R antag-2)
N#CC(C#N)=C1C=C2C=C(N3CCCCC3)CCC2CC1 (configuration not stated)	CHO parental Ca 101, GPR7 antagonist 74, OX1R antag-2 106 (no result: GalR3 antagonist) | GPR7 antag cf 93 | MCHR1 antagonist 109
Cc1nc2ccccc2c2c(N)cccc12	none (no result: CHO parental Ca, GPR7 antagonist, OX1R antag-1, OX1R antag-2)
Cc1cccc(N2C(=O)c3cccc4c(N(C)CCO)ccc(c34)C2=O)c1	GPR7 antagonist 25, OX1R antag-2 46 (no result: GalR3 antagonist) | GPR7 antag cf 34 | MCHR1 antagonist 53
O=C(Nc1ccc(Cl)cc1)Nc1cc([N+](=O)[O-])ccc1F	none
COc1ccc(N=C/C=C2\C=C(c3ccccc3)OC(C)(C)O2)cc1	GPR7 antagonist 28.7 | GPR7 antag cf inactive | MCHR1 antagonist inactive
COc1ccccc1CNC(=O)[C@H](C)NC(=O)[C@@H]1Cc2ccccc2CN1	none
O=C(c1cc2cc([N+](=O)[O-])ccc2s1)N1CCCCC1	none
N#Cc1ccc(NC(=O)Nc2cccc(C#N)c2)cc1	GPR7 antagonist 25.4 (no result: CHO parental Ca, OX1R antag-1, OX1R antag-2) | GPR7 antag cf 36.0 | MCHR1 antagonist 55.1
COc1ccc(-c2cnc(SCC(=O)Nc3ccc4c(c3)OCO4)n2Cc2ccco2)cc1	GPR7 antagonist 22.4 (no result: CHO parental Ca, OX1R antag-1, OX1R antag-2) | GPR7 antag cf 41.8 | MCHR1 antagonist 67.7
COc1ccc(CCC2=NCCN2C(CC(C)C)c2nc3ccccc3[nH]2)cc1 (configuration not stated)	none (no result: CHO parental Ca, GPR7 antagonist, OX1R antag-1, OX1R antag-2)
CC(C)Oc1cc(F)ccc1-c1cc(C(=O)NCc2ccccc2)[nH]n1	none (no result: CHO parental Ca, GPR7 antagonist, OX1R antag-1, OX1R antag-2)
CCOC(=O)[C@@H]1CSCCS(=O)(=O)N1Cc1ccc(C(F)(F)F)cc1	none (no result: CHO parental Ca, GPR7 antagonist, OX1R antag-1, OX1R antag-2)
O=S(=O)(NCc1ccco1)c1cnc(Cl)c(Br)c1	none
CCOC(=O)c1cccc(NC(=O)C2CCCN2S(=O)(=O)c2cccc3cccnc23)c1 (configuration not stated)	none
CCN(CC)C1=CC2=CC(=C(C#N)C#N)CCC2CC1 (configuration not stated)	CHO parental Ca 99, GPR7 antagonist 58, OX1R antag-2 107 | GPR7 antag cf 91 | MCHR1 antagonist 105
COc1ccc(NC(=S)N2CCCC2)cc1	none
O=C(CN1C(=O)COc2ccc(S(=O)(=O)N3CCCC3)cc21)NC1CCCCCCC1	GPR7 antagonist 27.2 (no result: GalR3 antagonist) | GPR7 antag cf inactive | MCHR1 antagonist inactive
Cc1cc(C)n(-c2nc(-c3ccccc3)cs2)n1	none
CC(C)C(NC(=O)c1ccccc1)C(=O)NCc1ccccn1 (configuration not stated)	GPR7 antagonist 35.1 | GPR7 antag cf inactive | MCHR1 antagonist inactive
COC(=O)c1cc2c(c3c4ccccc4n(S(=O)(=O)c4ccc(C)cc4)c13)C(=O)N(Cc1ccccc1)C2	none (no result: CHO parental Ca, GPR7 antagonist, OX1R antag-1, OX1R antag-2)
CCCCn1c(SCC(=O)N2CCCC2)nc2cc(S(N)(=O)=O)ccc21	none
O=C1Nc2ccccc2C(=O)N(C2CCCC2)C1C(=O)NC1CC1 (configuration not stated)	none (no result: CHO parental Ca, GPR7 antagonist, OX1R antag-1, OX1R antag-2)
Cc1ccc2c(c1)C(N1CCCC1=O)CC(c1ccco1)N2 (configuration not stated)	GPR7 antagonist 31 | GPR7 antag cf inactive | MCHR1 antagonist inactive
c1ccc2c3c([nH]c2c1)C1(CCCCC1)NCC3	GPR7 antagonist 10.8 | GPR7 antag cf inactive | MCHR1 antagonist inactive
CC1CC(C)C[N+](=C2C=C(N3CCCC3)CC(C)(C)C2)C1 (configuration not stated)	GPR7 antagonist 49.6, GalR3 antagonist 28.5 (no result: CHO parental Ca, OX1R antag-1, OX1R antag-2) | GPR7 antag cf 58.0 | MCHR1 antagonist 53.4
Cc1nc(-c2ccc(S(=O)(=O)N3CCOCC3)cc2)cs1	GPR7 antagonist 27.2 | GPR7 antag cf inactive | MCHR1 antagonist inactive

Screening results deposited in PubChem BioAssay by The Scripps Research Institute Molecular Screening Center.
